Hits are enriched below; roughly 2.2% of the tested compounds scored in any of these assays.
NR2E3 ag-1 – NR2E3 agonists in two-hybrid cells, primary screen, cell-based, luminescence, CHO-S, Gal4-NCOR/VP16-NR2E3 | luciferase | actives 0.35% (n = 360,000) | Photoreceptor-specific nuclear receptor (Homo sapiens), Q9Y5X4 | inhibition of corepressor binding, % at 3.98 µM;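 active means inhibition above the mean of all tested compounds plus 3 SD, cut at about 70% in these data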;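 further: 0% = DMSO with NR2E3 transfected cells and 100% = cells lacking NR2E3 construct; higher means lower luciferase signal from less NR2E3 corepressor binding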
NR2E3 ag-2 – inhibitors of NR2E3-RetCOR corepressor binding, primary screen, NR2E3 agonist project, biochemical, TR-FRET, GST-NR2E3, biotin-RetCOR | Photoreceptor-specific nuclear receptor (Homo sapiens), Q9Y5X4 | actives 0.12% (n = 320,000) | 1536-well | inhibition of corepressor binding, % at 4.78 µM;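 active means percent inhibition above the cutoff of mean plus 3 SD of all tested compounds, set per screening campaign, cut at about 20% in these data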;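 further: 0% = DMSO wells and 100% = biotin wells as full block of FRET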
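Test system – NR2E3–RetCOR corepressor complex · Quantity – NR2E3 fusion 1.35 nM · Buffer or medium – Tris pH 7.5 · Incubation – Compound–protein incubation for 5 h at 4 °C · Technique – TR-FRET, Eu(K)-anti-GST donor, streptavidin-D2 acceptor, ex 340, em 617/671 nm · Evaluation – percent inhibition of 671/617 nm emission ratio versus biotin and DMSO controls · Plate – 1536-well format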
GalR3 antagonist – GalR3 antagonists in HEK293 cells, primary screen, cell-based, fluorescence readout; HEK293 GalR3-CNG cAMP membrane potential fluorescence; galR3 body fused to GalR1 C-terminus; inhibition, % at 3 µM; actives 0.44% (n = 360,000); AID 651719, 2012;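 active means inhibition above the screen-wide average plus 3 SD, cut at about 13% in these data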;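 further: forskolin and galanin both at EC90 stimulate the cells; cAMP rise reported by CNG channel membrane potential dye signal; 0% = forskolin plus galanin with DMSO and 100% = forskolin alone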
Target sequence (O60755 1-299 limits assumed): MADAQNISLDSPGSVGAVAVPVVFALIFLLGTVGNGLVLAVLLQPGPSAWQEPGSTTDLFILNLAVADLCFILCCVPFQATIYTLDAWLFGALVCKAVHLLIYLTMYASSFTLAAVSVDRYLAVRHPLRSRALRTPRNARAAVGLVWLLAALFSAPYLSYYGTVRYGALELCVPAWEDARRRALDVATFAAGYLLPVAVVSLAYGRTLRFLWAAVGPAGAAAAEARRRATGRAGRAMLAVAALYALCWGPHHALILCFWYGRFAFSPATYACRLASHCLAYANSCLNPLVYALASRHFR
HIV Env fusion – inhibitors of HIV-1 Env-driven cell-cell fusion, primary screen, HeLa-JRFL effector, CEM21 target cells, luciferase; AID 651610, 2012; inhibition, % at 12.3 µM; actives 1.1% (n = 360,000);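 active means mean replicate inhibition score of at least 50 and every replicate individually at or above 50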;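 further: 0% = plate neutral controls and 100% = maraviroc near 300 nM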
V-ATPase pH – regulators of yeast V-ATPase proton pumping, primary screen, pHLuorin cytosolic pH fluorescence; S. cerevisiae; response, % at 10 µM; actives 0.37% (n = 350,000); AID 504577, 2011; in the data active means response mostly above about 7.3%, no sharp cut-off; inactive means mostly below about 5.4%; further: actives read high
GAA850 FXN act – FXN promoter activators, primary screen, cell-based, luciferase luminescence, HEK293 lucGAA850; activation, % at 6 µM; actives 0.56% (n = 360,000); AID 540364, 2011; HEK293 lucGAA850 FXN promoter luciferase reporter, 24 h; percent of 10 µM SAHA response;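 active means activation above the average of all compounds screened plus 3 SD, cutoff fixed separately per campaign, cut at about 7.5% in these data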;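 further: 0% = DMSO wells and 100% = 10 µM SAHA wells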
Starred values were filed as active, the others as inactive; ? = inconclusive; . = no result shown; [ ] = another dose, or the depositor's remark.

SMILES | NR2E3 ag-1 | NR2E3 ag-2 | GalR3 antagonist | HIV Env fusion | V-ATPase pH | GAA850 FXN act
FC(F)(F)COc1nc(N2CCOCC2)nc(N(c2ccccc2)c2ccccc2)n1 | -36 | 0 | -16 | 76* | 1 | 0
CCCN1C[C@H](C)[C@@H](OC)CN(C)C(=O)c2ccc(NC(=O)Nc3c(C)noc3C)cc2OC[C@H]1C | . | . | . | -8[16.7 µM] | . | .
C[C@H](CO)N1C[C@H](C)[C@@H](CN(C)C(=O)Nc2ccccc2)Oc2cc(C#CC3(O)CCCC3)ccc2S1(=O)=O | . | . | . | -75[16.7 µM] | . | .
COC(=O)C(NC(=O)c1ccccc1C)(Nc1ncc(S(=O)(=O)c2ccc([N+](=O)[O-])cc2)s1)C(F)(F)F (stereo not given) | -20 | 3 | -3 | ? | 2 | 0
Cc1noc(C)c1NC(=O)N(C)C[C@@H]1OCCCC[C@H](C)Oc2ccc(NC(=O)c3ccccc3)cc2C(=O)N([C@@H](C)CO)C[C@H]1C | . | . | . | 29[16.7 µM] | . | .
Cn1cc(S(=O)(=O)N2CCOCC2)cc1C(=O)Nc1cccc(Cl)c1 | -19 | 4 | . | 98* | -5 | -1
CCC(=O)N[C@@H]1CC[C@H](CC(=O)OC)O[C@@H]1CO | . | . | . | -3[16.7 µM] | . | .
O=C1C(N2CCOCC2)=C(n2nnc3ccccc32)C(=O)c2ccccc21 | 22 | 1 | -5 | 80* | -3 | -4
O=C(OCc1nnc(-c2ccc(Cl)cc2)o1)c1ccc(O)cc1 | -5 | -1 | -6 | -15 | 0 | 3
Cc1noc(C)c1NC(=O)Nc1ccc2c(c1)C(=O)N([C@H](C)CO)C[C@@H](C)[C@@H](CN(C)S(=O)(=O)c1ccccc1)O2 | . | . | . | 15[16.7 µM] | . | .
COc1ccccc1NS(=O)(=O)c1cccc(NC(=O)Nc2cccc(Cl)c2)c1 | -13 | -1 | -3 | 45* | -1 | -2
COc1ccc(CN(C)C(=O)c2ccc(OCC(=O)Nc3cccc(C(F)(F)F)c3)c(OC)c2)c(OC)c1 | 17 | -2 | 55* | 76* | -2 | -3
Cc1ccc(C(=O)O/N=C(\N)c2ccccn2)cc1C | -16 | 4 | -4 | 52 | 1 | -4
c1ccc(CN2CCN(c3ncnc4c3[nH]c3ccccc34)CC2)cc1 | 70 | 2 | 60* | . | 4 | 0
COCC1CCN(Cc2cn(Cc3ccccc3)nc2-c2cc3ccccc3o2)CC1 | 1 | 0 | 3 | 14 | 1 | 1
CC1CCN(C(=O)c2cc3nc(-c4ccccc4)cc(-c4ccccc4)n3n2)CC1 | -53 | 0 | -4 | 77* | 4 | -3
CS(=O)(=O)Nc1ccc2c(c1)[C@@H]1C[C@@H](CC(=O)N3CCc4ccccc4C3)O[C@H](CO)[C@@H]1O2 | . | . | . | 63*[16.7 µM] | . | .
O=C(CN1CCN(c2ccccn2)CC1)Nc1ccc([N+](=O)[O-])cc1C(=O)Nc1ccccc1F | 33 | 7 | 0 | 60* | 6 | 1
COc1ccc(C(=O)c2c(C(F)(F)F)oc3c2C(=O)c2ccccc2C3=O)cc1 | 93* | 0 | . | . | 1 | 0
CCCCCCc1ccc(OC(=O)c2ccncc2)cc1 | -7 | -1 | -4 | 13 | 1 | 0
Cc1ccc(S(=O)(=O)N[C@@H]2C=C[C@H](CC(=O)N3CCN(c4ccccc4)CC3)O[C@H]2CO)cc1 | . | . | . | 20[16.7 µM] | . | .
C[C@@H]1CN([C@@H](C)CO)C(=O)c2cc(NC(=O)Nc3ccccc3)ccc2O[C@H]1CN(C)Cc1ccc(-c2ccccc2)cc1 | . | . | . | 8[16.7 µM] | . | .
N#CCCN(C(=O)CN1CCN(S(=O)(=O)c2ccc(Cl)s2)CC1)c1ccc(F)cc1 | -21 | . | -5 | 62* | 0 | 0
CCC(=O)N1C[C@@H](C)[C@@H](OC)CN(C)C(=O)c2cc(NC(=O)C3CC3)ccc2OC[C@@H]1C | . | . | . | 5[16.7 µM] | . | .

Compound activity (PubChem BioAssay)
